Assay outcomes: PubChem BioAssay, several laboratories
CRFBP-R2 block: blocks CRF-induced signaling of the CRF-BP/CRF-R2 complex | HEK293 CRF-R2/CRF-BP, CRF-induced calcium fluorescence | inhibition, % at 11.8 µM | hit rate 0.59% among 350,000 | AID 588475;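 active = inhibition of the ligand-induced calcium signal above about 50% at the single tested concentration, limit read from the data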
NRP1-CendR mod: NRP-1/CendR interaction modulation; FAM-RPARPAR peptide binding to NRP-1, fluorescence polarization; inhibition, % at 25 µM; hit rate 0.85% among 360,000; AID 602438;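 active = inhibition or corrected inhibition above about 18%, plus a signal ratio from 0.5 to 1.5, limit read from the data, passing the limit was not always enough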
DDE Tn7 FP inh: disrupts Tn7 cyclic peptide binding to fibrin D-Dimer-E complex; P02675; FP displacement of FITC-Tn7 peptide from fibrin DD(E); 0% = median of compound wells per plate; inhibition, % at 8.3 µM; hit rate 0.13% among 370,000; AID 720508;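 active = inhibition above the mean of compounds falling within the control limits plus 3 SD of them, cut at about 14% in these data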
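Assay system: Human fibrin DD(E) protein | Medium: Tris buffer with calcium and detergent, pH 7.8 | Reagent: 0.1 µM fluorescent Tn7 | Compound dosing: Single point at 8.3 µM | Times: 10 min preincubation, 3 h with tracer, room temperature | Detection: Fluorescence polarization of the labelled Tn7 tracer | Controls: Aha-Tn7 high control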
DDE Tn6 FP inh: disrupts Tn6 cyclic peptide binding to fibrin D-Dimer-E complex | P02675 | Fibrin DD(E) TRITC-Tn6 fluorescence polarization displacement | inhibition, % at 8.3 µM | hit rate 0.21% among 370,000 | AID 720509;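 active = inhibition above a per-campaign cutoff: mean of compounds within control limits plus 3 SD, cut at about 15% in these data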
proKLK7 act: activators of human kallikrein-7 zymogen; purified proKLK7, EDANS-DABCYL substrate fluorescence; 100% is mature enzyme control, 0% vehicle; hit rate 0.9% among 370,000; P49862; AID 652039; activation, % at 7 µM;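 active = activation above the mean of all tested compounds plus 3 SD, computed per campaign excluding outliers beyond control limits, cut at about 13% in these data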
Target sequence (P49862 whole entry, looked up): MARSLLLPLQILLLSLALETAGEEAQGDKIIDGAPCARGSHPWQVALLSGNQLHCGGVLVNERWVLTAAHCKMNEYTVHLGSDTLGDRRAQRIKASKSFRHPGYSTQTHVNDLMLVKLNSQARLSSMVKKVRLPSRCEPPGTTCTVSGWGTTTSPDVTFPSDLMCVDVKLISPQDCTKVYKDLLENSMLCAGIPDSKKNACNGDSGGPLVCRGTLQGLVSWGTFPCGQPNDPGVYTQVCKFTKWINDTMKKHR
CRFBP-R2 agonist: agonists of human CRF-binding protein/CRF-R2 receptor complex | HEK293 CRF-R2/CRF-BP, calcium dye fluorescence (FLIPR); percent of saturating CRF peptide response | AID 588473 | hit rate 0.46% among 350,000 | activation, % at 13.2 µM;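 active = activation of at least 50%, plus an integration ratio under a set limit after plate pattern correction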
A number is an active result; . = inactive; / = no result given. Most compounds without a hit are left out; they make up all but 2.9% or so of the library.

SMILES	CRFBP-R2 block	NRP1-CendR mod	DDE Tn7 FP inh	DDE Tn6 FP inh	proKLK7 act	CRFBP-R2 agonist
O=C(c1ccccc1)N1CCC(Oc2cccnc2)CC1	/	/	.	.	.	/
Cc1ccc(C(=O)N(C)[C@H]2C[C@H]3c4[nH]c5c(-c6ccc7c(c6)OCO7)cccc5c4CCN3C[C@H]2[C@H](C)O)cc1	/	/	.	.	.	/
O=C(c1cc2nc(-c3ccc(F)cc3)cc(C(F)(F)F)n2n1)N1CCOCC1	54.5	.	.	.	.	.
CCc1ccc(NC(=O)N(Cc2ccco2)C(C)c2cccs2)cc1 (stereo not drawn)	.	31.6	.	.	.	.
CNc1nc(-c2ccc3c(c2)CCN3C(=O)c2ccccc2F)cs1	.	24.4	.	.	.	.
CCCCCC(=O)N1CC2(CC(c3cccc(NC(=O)CC)c3)=NO2)C[C@H]1C(N)=O (stereo partly drawn)	79.0	.	.	.	.	.
CCc1cc(=O)oc2c(C)c(OCC(=O)N3CCC[C@@H]3C(=O)O)ccc12	.	.	.	.	.	.
CCc1ccccc1NC(=O)c1ccc(CN2CCC(Cc3ccccc3)CC2)cc1	.	32	.	.	.	.
CN(C)S(=O)(=O)c1cccc(NC(=O)c2cc3c(=O)n4ccccc4nc3s2)c1	.	.	.	.	.	.
O=C(O)c1cccc(CSc2nnc(COc3ccccc3)o2)c1	.	.	.	.	.	.
Cc1ccc(N/C(N)=N/c2nc(C)cc(C)n2)cc1	.	.	.	.	.	55
CCn1c(SCC(=O)Nc2cccc3ccccc23)nnc1-c1cccs1	/	/	.	.	.	/
COc1ccc(OCc2cc(/C=N\NC(=O)c3ccccc3)ccc2OC)cc1	.	.	.	.	.	.
Cc1ccc(C)c(NC(=O)CN2C(=O)CCSc3ccccc32)c1	/	/	.	.	.	/
CCn1nc(C)c(CN2CCC(n3nccc3NC(=O)Cc3ccccc3)CC2)c1C	.	21	.	.	.	.
Cc1ccc(S(=O)(=O)N2[C@@H](c3ccc(Br)cc3)C(C(=O)O)=CC[C@H]2c2cccc(C)c2)cc1	86	.	.	.	.	.
CC1CCCN(c2cccc3c2S(=O)(=O)N(Cc2cccc(F)c2)[C@@H](C)[C@H](c2ccccc2)O3)C1 (stereo partly drawn)	/	/	.	.	.	/
COCCNC(=S)N1CCc2cc(OC)c(OC)cc2C1COc1ccc(C(C)C)cc1 (stereo not drawn)	50	.	.	.	.	.
COC(=O)c1ccc(/C(O)=C(\C#N)c2nc3ccccc3s2)cc1	51.0	.	.	.	.	.
COc1cc(-c2nnc(SCC(=O)N3C(C)CCCC3C)o2)cc(OC)c1OC (stereo not drawn)	/	/	.	.	.	/
CCc1ccccc1NC(=O)c1ccccc1N1C(=O)C2C3C=CC(C3)C2C1=O (stereo not drawn)	.	22	.	.	.	.
COc1ccc2c(C)cc(SCC#N)nc2c1	.	.	/	/	/	.
Cc1c(C)[n+](=O)c(C)c(C)n1[O-]	.	28.6	.	.	.	.
CC(C)NC(=S)NC(=O)c1ccc(-c2ccccc2)cc1	.	.	.	.	.	72.4
COc1ccc(C(=O)c2[nH]c(N)c(C(=O)c3ccccc3)c2-c2ccc(OC)c(OC)c2)cc1	/	/	.	.	/	/
SMILES	CRFBP-R2 block	NRP1-CendR mod	DDE Tn7 FP inh	DDE Tn6 FP inh	proKLK7 act	CRFBP-R2 agonist
CCCCNS(=O)(=O)c1ccc(OC)c(C)c1	.	.	.	.	.	.
Cc1cc(C)c(NC(=O)COC(=O)c2cccc3c2C(=O)c2ccccc2C3=O)c(C)c1	.	.	.	.	.	.
CCOC(=O)C1=C(C)N=c2s/c(=C/c3cccc([N+](=O)[O-])c3O)c(=O)n2C1c1ccc(OC)cc1OC (stereo not drawn)	59	.	.	.	.	.
CCOc1ccc(-n2c(SCC(=O)Nc3ccc(S(=O)(=O)Nc4nccs4)cc3)nnc2-c2ccco2)cc1	/	/	.	.	.	/
Cc1ccc(S(=O)(=O)N(C)[C@H]2C[C@H]3c4[nH]c5cccc(-c6ccccc6)c5c4CCN3C(=O)[C@H]2[C@H](C)O)cc1	/	/	.	.	.	/
Cc1ccc(N(CC(=O)NCc2ccco2)C(=O)CCC(=O)Nc2ccccn2)cc1C	.	.	.	.	.	.
O=C1NC(=S)S/C1=C/c1ccc(Oc2cnccn2)cc1	.	.	.	.	.	.
O=C1Cc2ccccc2C(=O)N1Cc1cccc(Cl)c1	.	.	.	.	.	.
COc1cccc(C(=O)NC2CCN(CC(=O)NCc3ccccc3OC)CC2)c1	.	34	.	.	.	.
COC(=O)[C@H](C(C)C)N1Cc2nnn(Cc3ccc(C)cc3)c2-c2ccccc2S1(=O)=O	/	/	.	.	.	/
O=C1NC2=C(C(=O)CCC2)C(c2ccccc2Cl)N1 (stereo not drawn)	.	.	.	.	.	.
O=C(/C=C/c1ccc(O)cc1)c1ccccc1	.	.	.	.	.	.
OCCCc1n[nH]c(=S)n1-c1ccccc1	.	23	.	.	.	.
CC(C)OC(=O)c1ccc(NC(=O)c2ccccc2)cc1	.	35	.	.	.	.
Cc1cc(-n2c(C)cc(C(=O)CSc3nc4ccccc4c(=O)n3Cc3ccco3)c2C)no1	.	.	.	.	.	68.2
CN1Cc2nnn(Cc3ccccc3)c2-c2ccccc2S1(=O)=O	/	/	.	.	.	/
COC(=O)[C@]12C[C@H](CC(=O)N3CCSCC3)C(=O)N(CCC3=CCCCC3)C1=C[C@H](C(C)(C)C)O[C@@H]2C	/	/	.	.	.	/
Cc1ccccc1N=C(N)Nc1ccccc1C	.	37	.	.	.	.
CCOC(=O)C1Nc2ccc(C(F)(F)F)cc2C2c3ccccc3CC12 (stereo not drawn)	.	.	.	.	21	.
CC1(c2nnc(-c3ccc(F)cc3)o2)CC(c2c(Cl)cccc2Cl)=NO1 (stereo not drawn)	.	29	.	.	.	.
O=C(O)CCSc1nnc(COc2cccc3cccnc23)n1-c1ccccc1	.	26	.	.	.	.
N=c1c(C(=O)NCC2CCCO2)cc2c(=O)n3ccccc3nc2n1Cc1ccc(Cl)cc1 (stereo not drawn)	.	.	.	.	.	.
O=C(CC(c1ccccc1)c1ccccc1O)NCc1ccco1 (stereo not drawn)	.	.	.	.	.	.
O=C(Oc1cc(=O)oc2ccccc12)c1ccco1	.	.	.	.	.	.
